Read-outs that look alike come from different tables or passages of the source. Marks after values point to notes of the source that are not given here.
How the values were obtained:
Caco-2 cells [1] = assay: Uptake of BSP from the apical membrane of Caco-2 cells; format: in vitro ADME, human
Method in brief: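 Confluent Caco-2 cells (passage 54–70, 2 weeks on collagen) preincubated 20 min, then exposed to BSP in Hanks' buffer with glucose plus MES or HEPES. Conditions: 5 μM for 5 min at 37 °C pH 6.0 (control); pH 5.0/7.4/8.5; 4 °C; or Na+-free (KCl or choline chloride). Time course ran to 60 min; varied concentrations were fitted to carrier-mediated plus diffusion terms. Cell extracts normalised to protein; n=3–8.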

[2] = system: organic anion transporting polypeptides (OATPs); assay: Effect of coincubated or pretreated compounds on BSP uptake by Caco-2 cells; format: cell-based, human; details: 37 °C, 5 min; for Decrease of BSP uptake on coincubation: 5 μM BSP with 100 μM compound, Caco-2 cells; for Ki: read-out: Inhibition constant (Ki) for BSP uptake, Dixon plot, competitive, 2, 5 or 10 μM BSP, PFCA 25, 50 or 100 μM, pH 6.0
Caco-2 cells [3] = format: in vitro ADME, human; details: 1 μM PFCA, pH 6.0, 37 °C, 5 min
Caco-2 cells [4] = details: cited from earlier work
[5] = system: organic anion transporting polypeptides (OATPs); details: Caco-2 cells; cited from earlier work
Caco-2 cells [6] = details: cited from earlier work; remark: listed apart in the source
[7] = 5 μM BSP, 37 °C, pH 6.0, up to 60 min
[8] = Caco-2 cells, 37 °C, pH 6.0, 5 min, BSP 0.5–100 μM
[9] = coincubation of 5 μM BSP with 100 μM compound

O=C1OC(c2ccc(O)c(S(=O)(=O)O)c2)(c2ccc(O)c(S(=O)(=O)O)c2)c2c(Br)c(Br)c(Br)c(Br)c21 [BSP, sulfobromophthalein]
Relative uptake rate (% of control) (Caco-2 cells [1]; 5 μM BSP, 4 °C and pH 6.0, 5 min, control 37 °C and pH 6.0): 49.9 ± 3.1 ^d % of control
Relative uptake rate (% of control) (Caco-2 cells [1]; 5 μM BSP, 37 °C and pH 5.0, 5 min, control 37 °C and pH 6.0): 101.7 ± 5.1 % of control
Relative uptake rate (% of control) (Caco-2 cells [1]; 5 μM BSP, 37 °C and pH 7.4, 5 min, control 37 °C and pH 6.0): 105.2 ± 5.3 % of control
Relative uptake rate (% of control) (Caco-2 cells [1]; 5 μM BSP, 37 °C and pH 8.5, 5 min, control 37 °C and pH 6.0): 101.6 ± 1.3 % of control
Relative uptake rate (% of control) (Caco-2 cells [1]; 5 μM BSP, 37 °C, 5 min, Na+-free medium (NaCl replaced with KCl)): 95.0 ± 7.4 % of control
Relative uptake rate (% of control) (Caco-2 cells [1]; 5 μM BSP, 37 °C, 5 min, Na+-free medium (NaCl replaced with choline chloride)): 81.0 ± 4.0 % of control
Time at which BSP uptake plateaued (Caco-2 cells [1]; [7]): about 15 min
Time until which BSP uptake increased linearly (Caco-2 cells [1]; [7]): 10 min
Reduction of BSP uptake at low temperature (Caco-2 cells [1]; 4 °C, pH 6.0, versus 37 °C): 50%
Contribution of carrier-mediated uptake to BSP uptake (Caco-2 cells [1]; Caco-2 cells): approximately 70%
Contribution of uptake via simple diffusion to BSP uptake (Caco-2 cells [1]; Caco-2 cells): ~30%
Vmax of BSP uptake (Caco-2 cells [1]; [8]): 1.15 ± 0.07 nmol (mg protein)^−1 (5 min)^−1
kd (coefficient of passive diffusion) of BSP uptake (Caco-2 cells [1]; [8]): 38.2 ± 0.53 μL (mg protein)^−1 (5 min)^−1
Km (Caco-2 cells [1]; read-out: Km of BSP uptake, Caco-2 cells, 37 °C, pH 6.0, 5 min, BSP 0.5–100 μM): 13.9 ± 1.3 µM

O=[N+]([O-])c1ccc(O)c([N+](=O)[O-])c1 [DNP, 2,4-dinitrophenol]
Relative uptake rate of BSP (% of control) ([2]; cells treated with 1 mM DNP for 20 min, then 5 μM BSP): 105.9 ± 10.0 % of control

COc1ccc(Cl)cc1C(=O)NCCc1ccc(S(=O)(=O)NC(=O)NC2CCCCC2)cc1 [Glibenclamide, glibenclamide]
Decrease of BSP uptake on coincubation [2]: 48%
Relative uptake rate of BSP (% of control) [2, 9]: 52.2 ± 3.5 ^d % of control

[N-]=[N+]=[N-].[Na+] [NaN3, sodium azide]
Relative uptake rate of BSP (% of control) ([2]; cells treated with 10 mM NaN3 for 20 min, then 5 μM BSP): 106.4 ± 6.8 % of control

O=C(O)C(F)(F)C(F)(F)C(F)(F)C(F)(F)C(F)(F)C(F)(F)C(F)(F)C(F)(F)C(F)(F)F [PFDA, perfluorodecanoic acid]
Decrease of BSP uptake on coincubation [2]: 27–55%
Ki [2]: 43.2 ± 0.3 µM

O=C(O)C(F)(F)C(F)(F)C(F)(F)C(F)(F)C(F)(F)C(F)(F)F [PFHpA, perfluoroheptanoic acid]
Decrease of BSP uptake on coincubation [2]: 27–55%

O=C(O)C(F)(F)C(F)(F)C(F)(F)C(F)(F)C(F)(F)F [PFHxA, Perfluorohexanoic acid]
Uptake of PFCA by Caco-2 cells (rank among C6–C12) (Caco-2 cells [3]): the lowest

O=C(O)C(F)(F)C(F)(F)C(F)(F)C(F)(F)C(F)(F)C(F)(F)C(F)(F)C(F)(F)F [PFNA, perfluorononanoic acid]
Decrease of BSP uptake on coincubation [2]: 27–55%
Ki [2]: 35.3 ± 0.1 µM
Uptake of PFCA by Caco-2 cells (rank among C6–C12) (Caco-2 cells [3]): the highest

O=C(O)C(F)(F)C(F)(F)C(F)(F)C(F)(F)C(F)(F)C(F)(F)C(F)(F)F [PFOA, Perfluorooctanoic acid]
Decrease of BSP uptake on coincubation [2]: 27–55%
Ki [2]: 62.2 ± 1.3 µM
Uptake of PFCA by Caco-2 cells (rank among C6–C12) (Caco-2 cells [3]): third highest
Vmax of PFOA uptake (Caco-2 cells [4]; PFOA 1–500 μM): 457 pmol/mg protein/min
Km (Caco-2 cells [4]; read-out: Km of PFOA uptake, PFOA 1–500 μM): 8.3 µM

O=S(=O)(O)C(F)(F)C(F)(F)C(F)(F)C(F)(F)C(F)(F)C(F)(F)C(F)(F)C(F)(F)F [PFOS, perfluorooctane sulfonate]
Decrease of BSP uptake on coincubation [2]: 54%
Relative uptake rate of BSP (% of control) [2, 9]: 46.1 ± 4.5 ^d % of control

O=C(O)C(F)(F)C(F)(F)C(F)(F)C(F)(F)C(F)(F)C(F)(F)C(F)(F)C(F)(F)C(F)(F)C(F)(F)F [PFUnDA, perfluoroundecanoic acid]
Decrease of BSP uptake on coincubation [2]: 27–55%

C[C@]12CC[C@@H]3c4ccc(OS(=O)(=O)O)cc4CC[C@H]3[C@@H]1CCC2=O [estrone-3-sulfate]
Decrease of BSP uptake on coincubation [5]: 39%
Km (Caco-2 cells [6]; read-out: Km of estrone-3-sulfate, ref Gram et al. [27]): 23 µM
Km (Caco-2 cells [6]; read-out: Km of estrone-3-sulfate, ref Kis et al. [26]): 6 µM
Km (Caco-2 cells [6]; read-out: Km of estrone-3-sulfate, ref Sai et al. [4]): 1.8 µM

CO[C@H]1/C=C/O[C@@]2(C)Oc3c(C)c(O)c4c(O)c(cc(O)c4c3C2=O)NC(=O)/C(C)=C\C=C\[C@H](C)[C@H](O)[C@@H](C)[C@@H](O)[C@@H](C)[C@H](OC(C)=O)[C@@H]1C [rifamycin SV]
Decrease of BSP uptake on coincubation [5]: 40%

— PMC7490525 (Biochemistry and Biophysics Reports, 2020)
